According to the EternaBench riboswitch data:

Test system: MS2 coat protein
Test: apparent Kd, MS2 coat protein; higher = weaker binding; RNA-MaP array; FMN 200 µM where present
Outline: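 Green signal was scaled to red-channel RNA signal and control-cluster median Fmax, and the apparent Kd was taken as the median of filtered per-cluster binding-curve fits. The binding series used SNAP-549-labelled MS2 coat protein from 0.7 or 1.5 nM, doubling to 3 µM, on designs transcribed by stalled E. coli RNA polymerase on Illumina sequencing-chip clusters. Each series ran without and then with constant ligand in 100 mM Tris-HCl pH 7.5, 80 mM KCl, 4 mM MgCl2, BSA, DTT, yeast tRNA and Tween-20.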

[1] = designed as: OFF switch for flavin mononucleotide, no ligand
[2] = ligand present: flavin mononucleotide, designed as: OFF switch for flavin mononucleotide
[3] = designed as: ON switch for flavin mononucleotide, no ligand
[4] = ligand present: flavin mononucleotide, designed as: ON switch for flavin mononucleotide

Sequence | apparent Kd [1] [nM] | apparent Kd [2] [nM] | apparent Kd [3] [nM] | apparent Kd [4] [nM]
UCGCUGCGAGGAUAUACGUUCGCGCGCUUUCGUUUGCGCGUACAUGAGGAUCACCCAUGUAGAAGGCGCGCUGC | 16.4 | 15.5 | – | –
AUAGGUUAAGGAGGAUAUAGAGGGAGACGUACACAUGAGGAUCACCCAUGUAUUUAAUUAGUUUACUAGAAGGCUUAUGAUUGU | – | – | 65.5 | 101
GUAUUUUAAGUAAGGAUAUGCCUCUGGAAACGGAGGUAGAAGGUACAUGAGGAUCACCCAUGUUUCUCUUUUGG | 16.3 | 20.6 | – | –
UCGCGGGUGCAGAAGGGAUAGGCCUAUUGUCGUGGUGUCCAAACUUAACAUGAGGAUCACCCAUGUCAGGAUAUGCCCACGCGA | 73.9 | 117 | – | –
CUGUGACGGAUCCAGAAUUACAACAUGAGGAUCACCCAUGUACAGGAUAUAGGGUUGAUAGGCGCCUAGAAGGGUAUGAUCACG | 156 | 177 | – | –
GGGUACAUCGGAGGAUAUCAUGUAAAUACAUGAGGAUCACCCAUGUCGAUGGAGACAUCGGAGAUUGAGAAGGCCGAUGUACCU | – | – | 152 | 8.75
UUAAUUAUACAAGGAUAUCUAUUGUUGUUUCGACUUACAUGAGGAUCACCCAUGUUAAUAUGUUUAGAGAAGGUGUAUUUUCAG | – | – | 55.1 | 35.8
GGAGCAGGGUGAGGAUAUGUAAAAUUCGAAAGGACAGAAGGCACUUAACCAACAUGAGGAUCACCCAUGUAGGCGACGGCACCA | – | – | 30 | 21.8
CCAUCGUGUGUGAGGAUAUGCUGGUCCUUGGAUCAGCAGAAGGCACAUGAGGAUCACCCAUGUGAAAACGAUGG | 17.9 | 56.4 | – | –
AUUGUUCGAGAGAAGGGAACAUGAGGAUCACCCAUGUUACCUCACCUGGUGACGGAACUCCAAGUUCAGGAUAUCUCGAGCGAU | 5.63 | 8.59 | – | –
CAGCUGAAAGUGAGGAUAUAGACUGCUUCGGCAGUCUAGAAGGCACAUGAGGAUCACCCAUGUCUCAACAGCUG | 16.6 | 70.2 | – | –
UUAUACGUUGAGGAUAUGCGACUUUGUAUAGUUGUAGAAGGCGAUACAUGAGGAUCACCCAUGUUUAUGGGCAU | 323 | 554 | – | –
CUCAUGAGAGGAUAUACAUGAGGAUCACCCAUGUGGUCAUCUCCUCGGGCUCCAUUACGUAGAAGGCUCAUUUG | 41.4 | 88.4 | – | –
CGCCCGGGAGGAUAUCCAAUAUAUGACAUGAGGAUCACCCAUGUUUCCACUCGUACCUCCGGAGAAGGCCCGGCGC | 22.2 | 22.4 | – | –
UAGCGCUGUCGAGAGGAUAUGCGGUGAUGGACAUGAGGAUCACCCAUGUUAGCGAUAGCAUUACGGUAGAAGGCUCUACAGCUGC | – | – | 27.6 | 13.6
GGUGUCAUCGAGAAGGCCUCAACAUGAGGAUCACCCAUGUUGUAAUAUGGGAGGAUAUCGAUGAUACAGCUACGUUUCGUAGCU | – | – | 20.2 | 5.86
AAUUAGGUCACAGGAUAUACAACAUCCAAUGCUGUAGAAGGGUGUCACAAUCAUAGCUGACAUGAGGAUCACCCAUGUAUCCAC | – | – | 202 | 106
AUCAGCUCGUCAGGAUAUACGUCACUGCGUCAGCAGUGUAGUAAGAUCACAUGAGGAUCACCCAUGUAGAAGGGACGAGCUGAU | 5.55 | 12 | – | –
GCUAUAGAUGUAGGAUAUGAUAUAGAAGCUAUGUCAGAAGGACAUGAGGAUCACCCAUGUCAAUGGAUGGAGAGAAGAUAUGGC | 64.2 | 69.3 | – | –
GCUCGGAGAGGAUAUACAUGAGGAUCACCCAUGUAGGUAAGCAGCGAUGGCAGUCCAUGUAGAAGGUUCAGGUG | 43.4 | 49.7 | – | –
UAUCGCAGUGCAGGAUAUCCAAGGUUUGGCGAAGGAGAAGGGCACGCGACAUGAGGAUCACCCAUGUAAAGUGUGGCGUCCUCU | 116 | 62.2 | – | –
CCAAGAAUAGGAUAUACACCGUGUCAGCUUUUAUAUAUCGCACAUGAGGAUCACCCAUGUAGAAGGGUUCUCUC | 676 | 564 | – | –
CAGCGAUAGCUGAACAAUCUAUCUGAGGAUAUUCAUAUUAAAACAUGAGGAUCACCCAUGUAUUGGGAGAAGGCAGAUAGAUUG | – | – | 42.1 | 6.53
GAGUAGAAGUUAGGAUAUUGGAUAGGGACGGAAUAAGAAGGAGCAAGACAUGAGGAUCACCCAUGUGUAGAAGAAGAGAUCCUC | 448 | 168 | – | –
AUCAGCUCGUCAGGAUAUACGUCACUGCGUCAGCAGUGUGGUAAGAUCACAUGAGGAUCACCCAUGUAGAAGGGACGAGCGGAU | 14.3 | 279 | – | –
AUUAUACAUGAGGAUCACCCAUGUAAUUAAUUAAUUAAGAUCAAGGAUAUCAGCUCGUUUAGAGCUGAGAAGGUGAUCACAUGU | – | – | 356 | 295
GCGUUCUUGUAGAAGGUACAUAAAAUCUAUUUUUAACACAUGAAACAUGAGGAUCACCCAUGUUGUAAGGAUAUACAUGAACGC | – | – | 7.03 | 5.88
GCCCGGCAUACAUGAGGAUCACCCAUGUCAGAAAGGGUAAUCAGAAGGUACUAUUAGAGAAAGAGUAAGGAUAUGAAGCCGGGC | – | – | 599 | 134

Sequence | apparent Kd [1] [nM] | apparent Kd [2] [nM] | apparent Kd [3] [nM] | apparent Kd [4] [nM]
GUGCACACUCGAGGAUAUCGGAGAGUUCUCCUUCGAGAAGGCGAUUCGUGCCGUGUUAUUCUGGACAUGAGGAUCACCCAUGUG | – | – | 84.2 | 32.4
AUAUGACAUGAGGAUCACCCAUGUGAGGAUAUAUGCGCAGGUCCAGGGACGGCUGUGCAUAGAAGGUGCUUGGG | 307 | 268 | – | –
UUCGUGCAGCUUUGCUGUACGCGUACAUGAGGAUCACCCAUGUAGGAUAUGGUAGGCAUUGCUUACUAGAAGGAUAGUGUGAUC | 124 | 32.2 | – | –
AAUAUAAAGAGCUGGUACUCAAUAACAUGAGGAUCACCCAUGUAGGAUAUCAGCACGAUAAGUGCUGAGAAGGACAUCCAGCUC | 16.6 | 29.4 | – | –
AAGUAGAUCCGAGGAUAUACAAGCCGGAAACGGUACAUGAGGAUCACCCAUGUAGAAGGCGGAUCUACAGGUACUAAAGUACCA | 5.53 | 9.17 | – | –
UUUUUUGUAGUGAGGAUAUCGUUGUGGAUGUGGAUCGAGAAGGCACAUGAGGAUCACCCAUGUUAGUUGUGGUU | 155 | 216 | – | –
AAAUAGCAUGAGGAUAUUGGACUGGAUUCAGUACGAGAAGGCAUGACAUGAGGAUCACCCAUGUUUUGUUGGGA | 51.7 | 202 | – | –
GGUCCACAUGAGGAUCACCCAUGUUAGGAUAUCUCGCCCGAGUCGUUAUGGGCCAGGCAGAGAAGGAAUGUGAA | 20.4 | 18.8 | – | –
AGAGUGUCAGGAUAUCCUGCUGUGCGGAAUAUGUAUUCACGGGAGAAGGGACAUGAGGAUCACCCAUGUUUGAG | 20.6 | 20.8 | – | –
GCGUCAGAAUUAAUUGUGACAGACAGAAGGCAAUAGUUCAUGUCAGACAUGAGGAUCACCCAUGUUGAGGAUAUGUAUUUACUC | 7.54 | 8.35 | – | –
AUAUUCUAGAUAGGAUAUACUGAGGUUGAAUGGGUAGAAGGAUCGUUAGAGUGGACUACAUGAGGAUCACCCAUGUUGUUUAUU | – | – | 48.3 | 42.7
GGGUACAUCGGAGGAUAUCCUGUAAAUACAUGAGGAUCACCCAUGUCGAUGGAGACAUCGGAGAUUGAGAAGGCCGAUGUACCG | – | – | 35 | 6.74
CCACGUCUCAUUAACAUGAGGAUCACCCAUGUCAAAAGACAUGAGGAUAUGGAUCCUAAUUGGAUCCAGAAGGCAUGGACGUGG | – | – | 516 | 59.4
GAUAGGACAGAGAAGGACAUGGCUAGAGAUACUAGCAUAUGAACCUUCACAUGAGGAUCACCCAUGUAGGAUAUCUGUCCUAUC | 3.8 | 4.86 | – | –
GUUUCGUGAGGAUAUGUGGCUUCGAUCGUGCGAACGAGGCUACAGAAGGCACAUGAGGAUCACCCAUGUUCCUC | 37.4 | 481 | – | –
UGUCUAUAUGAAGGAUAUCUAAGCAUAAACCGUAGAGAAGGUCAAUAGUACAUGAGGAUCACCCAUGUUGGGAUUGAUGGGUUU | 25.3 | 38.6 | – | –
UGUUGUAUUACAGGAUAUCUAGUAUUUAUAUUUAGAGAAGGGUAUUCACAUGAGGAUCACCCAUGUAUAUACGAGGAAGUUGUG | – | – | 46.3 | 49.2
AACUUACAUGAGGAUCACCCAUGUCAGGAUAUCGAAAUUGGCUCGCAAUUGCGAGCGACGAGAAGGGACGUUUU | 17.3 | 24.8 | – | –
GACUGCAUGUAAGGAUAUCGACUGGAUAACAGUCGAGAAGGUACAUGAGGAUCACCCAUGUAAUAAGAUCAAUAAUAAGCAGUC | 14.4 | 31.3 | – | –
UAGUACUAGGGAGGAUAUGGGAAGAUACAUGAGGAUCACCCAUGUUUAAGAAUGCCGAGAGGCAACUAGAAGGCCCUAGUACCU | – | – | 463 | 19.2
CGGAUGUCAGGAUAUCGUGCAUACAACGAAAGUUCUAUGUGCGAGAAGGGACAUGAGGAUCACCCAUGUUACGG | 252 | 588 | – | –
AAAAUCAAUUGAGGAUAUUCAUACACUACAUACGGAGAAGGCAAACAAUCAUGAGGACAUGAGGAUCACCCAUGUUGUGACCAU | – | – | 22.3 | 16.3
CGGAGGUCAGGAUAUGCAUGGCGGGACUUGCGUCGUGGCGUGCAGAAGGGACAUGAGGAUCACCCAUGUGGAGG | 155 | 267 | – | –
AACGACGGAGGAUAUACACCCUGGGACUCAUCAUCCCUUAGACAUGAGGAUCACCCAUGUAGAAGGCCGGACAC | 34.9 | 154 | – | –
GCGCUUAUACAGAAGGCCAUAUACAUGAGGAUCACCCAUGUUACAUGGUGGAGGAUAUGUUAUUAAGUACAGGUAGAUGAGCGC | – | – | 5.98 | 5.38
GGUUAGAAAGGAUAUACAUGUCGUGAGACAUCUUGCACCUAACAUGAGGAUCACCCAUGUAGAAGGUUCAAGCC | 17.4 | 30.5 | – | –
GUAGAGUAAGGAUAUGAUGAAUAGGAUAGAAUGGUUAGAAAUCAGAAGGUACAUGAGGAUCACCCAUGUAAUGU | 22.7 | 20.8 | – | –
